Activity calls are given as the source filed them. The rule behind the calls is not given here.
Columns and labels:
A549 = test: Cytotoxicity against human A549 cells after 48 hrs by SRB assay; format: functional; settings: A549, 48 h
Outline: (§1)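 NCI-60 five-dose screen: compounds dissolved in DMSO/H2O, tested at five 10-fold dilutions (10^-4 to 10^-8 M) for 48 h. Growth measured by sulforhodamine B optical density at time zero and after 48 h drug or vehicle exposure. Percentage growth calculated relative to control. GI50 is the molar concentration giving 50% reduction in net cell growth versus day-0 cell numbers.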

MCF7 = test: Cytotoxicity against human MCF7 cells after 48 hrs by SRB assay; format: functional; settings: MCF7, 48 h; outline: as §1
[1] = Cytotoxicity against human UACC257 cells after 48 hrs by SRB assay; format: functional; settings: UACC-257, 48 h
Outline: (§2)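 NCI-60 five-dose screen. Compounds dissolved in DMSO/H2O and tested at five 10-fold dilutions (10^-4 to 10^-8 M) for 48 h. Growth read by sulforhodamine B optical density at time zero and after 48 h of exposure to compound or vehicle. Percent growth calculated against control. GI50 is the molar concentration giving 50% reduction in net cell growth relative to cell number on day 0.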

[2] = Cytotoxicity against human SW620 cells after 48 hrs by SRB assay; format: functional; settings: SW-620, 48 h; outline: as §1
[3] = Cytotoxicity against human SKOV3 cells after 48 hrs by SRB assay; format: functional; settings: SK-OV-3, 48 h; outline: as §1
NCI-H460 = test: Cytotoxicity against human NCI-H460 cells after 48 hrs by SRB assay; format: functional; settings: NCI-H460, 48 h; outline: as §1
[4] = Cytotoxicity against human OVCAR8 cells after 48 hrs by SRB assay; format: functional; settings: OVCAR-8, 48 h; outline: as §1
NCI-H522 = test: Cytotoxicity against human NCI-H522 cells after 48 hrs by SRB assay; format: functional; settings: NCI-H522, 48 h; outline: as §1
[5] = Cytotoxicity against human SF268 cells after 48 hrs by SRB assay; format: functional; settings: SF-268, 48 h; outline: as §1
[6] = Cytotoxicity against human RPMI8226 cells after 48 hrs by SRB assay; format: functional; settings: RPMI-8226, 48 h; outline: as §1
[7] = Cytotoxicity against human BT549 cells after 48 hrs by SRB assay; format: functional; settings: BT-549, 48 h; outline: as §1
[8] = Cytotoxicity against human HL-60(TB) cells after 48 hrs by SRB assay; format: functional; settings: HL-60, 48 h; outline: as §1
KM12 = test: Cytotoxicity against human KM12 cells after 48 hrs by SRB assay; format: functional; settings: KM12, 48 h; outline: as §1
[9] = Cytotoxicity against human OVCAR3 cells after 48 hrs by SRB assay; format: functional; settings: OVCAR-3, 48 h; outline: as §1
SK-MEL-2 = test: Cytotoxicity against human SK-MEL-2 cells after 48 hrs by SRB assay; format: functional; settings: SK-MEL-2, 48 h; outline: as §1
NCI-H226 = test: Cytotoxicity against human NCI-H226 cells after 48 hrs by SRB assay; format: functional; settings: NCI-H226, 48 h; outline: as §1
[10] = Cytotoxicity against human HOP92 cells after 48 hrs by SRB assay; format: functional; settings: HOP-92, 48 h; outline: as §1
[11] = Cytotoxicity against human OVCAR5 cells after 48 hrs by SRB assay; format: functional; settings: OVCAR-5, 48 h; outline: as §1
[12] = Cytotoxicity against human TK10 cells after 48 hrs by SRB assay; format: functional; settings: TK-10, 48 h; outline: as §2
[13] = Cytotoxicity against human IGROV1 cells after 48 hrs by SRB assay; format: functional; settings: IGROV-1, 48 h
Outline: (§3)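 NCI-60 five-dose screen: compounds in DMSO/H2O tested at 10^-4 to 10^-8 M (10-fold steps) for 48 h. Cell mass read by sulforhodamine B optical density at time zero and after exposure to compound or vehicle. GI50 is the concentration giving 50% reduction in net cell growth relative to day-0 cell numbers.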

[14] = Cytotoxicity against human SF295 cells after 48 hrs by SRB assay; format: functional; settings: SF-295, 48 h; outline: as §1
Tubulin (Sus scrofa) = Tubulin (Sus scrofa) (UniProt P02554+P02550); test: Inhibition of porcine brain tubulin polymerization at 200 uM by spectrophotometric analysis
Chain of Tubulin (Sus scrofa) (P02550 whole entry, looked up): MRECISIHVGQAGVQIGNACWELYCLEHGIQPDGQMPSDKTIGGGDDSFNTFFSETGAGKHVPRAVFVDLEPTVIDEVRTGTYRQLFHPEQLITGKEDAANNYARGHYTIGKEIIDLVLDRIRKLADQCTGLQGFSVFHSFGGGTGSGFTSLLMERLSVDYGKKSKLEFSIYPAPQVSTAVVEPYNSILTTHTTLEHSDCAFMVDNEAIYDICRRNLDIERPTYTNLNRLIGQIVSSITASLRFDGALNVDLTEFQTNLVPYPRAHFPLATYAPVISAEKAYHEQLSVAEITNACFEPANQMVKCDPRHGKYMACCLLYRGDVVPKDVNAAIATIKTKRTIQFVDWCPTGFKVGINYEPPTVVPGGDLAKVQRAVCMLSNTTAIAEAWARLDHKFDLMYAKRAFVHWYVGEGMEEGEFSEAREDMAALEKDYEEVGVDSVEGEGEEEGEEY
Chain of Tubulin (Sus scrofa) (P02554 whole entry, looked up): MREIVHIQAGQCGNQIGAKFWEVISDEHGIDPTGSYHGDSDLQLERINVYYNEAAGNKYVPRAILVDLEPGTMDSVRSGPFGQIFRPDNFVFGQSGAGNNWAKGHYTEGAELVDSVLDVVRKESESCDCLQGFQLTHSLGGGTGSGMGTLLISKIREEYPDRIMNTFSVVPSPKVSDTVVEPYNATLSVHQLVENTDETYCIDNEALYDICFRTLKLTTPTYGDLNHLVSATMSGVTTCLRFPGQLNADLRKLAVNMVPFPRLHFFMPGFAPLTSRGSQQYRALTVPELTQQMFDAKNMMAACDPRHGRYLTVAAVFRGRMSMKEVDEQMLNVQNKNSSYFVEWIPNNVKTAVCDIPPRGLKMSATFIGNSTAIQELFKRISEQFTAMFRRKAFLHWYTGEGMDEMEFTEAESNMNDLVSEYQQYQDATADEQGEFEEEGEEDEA

[15] = Cytotoxicity against human SNB19 cells after 48 hrs by SRB assay; format: functional; settings: SNB-19, 48 h; outline: as §1
U-251 = test: Cytotoxicity against human U251 cells after 48 hrs by SRB assay; format: functional; settings: U-251, 48 h; outline: as §2
[16] = Cytotoxicity against human Caki1 cells after 48 hrs by SRB assay; format: functional; settings: CAKI-1, 48 h; outline: as §1
786-0 = test: Cytotoxicity against human 786-0 cells after 48 hrs by SRB assay; format: functional; settings: 786-0, 48 h; outline: as §1
Malme-3M = test: Cytotoxicity against human MALME-3M cells after 48 hrs by SRB assay; format: functional; outline: as §3
[17] = Cytotoxicity against human MOLT4 cells after 48 hrs by SRB assay; format: functional; settings: MOLT-4, 48 h; outline: as §1
HT-29 = test: Cytotoxicity against human HT-29 cells after 48 hrs by SRB assay; format: functional; settings: HT-29, 48 h; outline: as §1
SK-MEL-28 = test: Cytotoxicity against human SK-MEL-28 cells after 48 hrs by SRB assay; format: functional; settings: SK-MEL-28, 48 h; outline: as §1
[18] = Cytotoxicity against human HOP62 cells after 48 hrs by SRB assay; format: functional; settings: HOP-62, 48 h; outline: as §3
[19] = Cytotoxicity against human DU145 cells after 48 hrs by SRB assay; format: functional; settings: DU-145, 48 h; outline: as §1
A498 = test: Cytotoxicity against human A498 cells after 48 hrs by SRB assay; format: functional; settings: A498, 48 h; outline: as §1
EKVX = test: Cytotoxicity against human EKVX cells after 48 hrs by SRB assay; format: functional; outline: as §3
CCRF-CEM = test: Cytotoxicity against human CCRF-CEM cells after 48 hrs by SRB assay; format: functional; outline: as §1
[20] = Cytotoxicity against human PC3 cells after 48 hrs by SRB assay; format: functional; settings: PC-3, 48 h; outline: as §1
[21] = Cytotoxicity against human HCT15 cells after 48 hrs by SRB assay; format: functional; settings: HCT-15, 48 h; outline: as §1
[22] = Cytotoxicity against human NCI-ADR-RES cells after 48 hrs by SRB assay; format: functional; outline: as §1
[23] = Cytotoxicity against human SF539 cells after 48 hrs by SRB assay; format: functional; settings: SF-539, 48 h; outline: as §1
SK-MEL-5 = test: Cytotoxicity against human SK-MEL-5 cells after 48 hrs by SRB assay; format: functional; settings: SK-MEL-5, 48 h; outline: as §1
ACHN = test: Cytotoxicity against human ACHN cells after 48 hrs by SRB assay; format: functional; outline: as §1
T47D = test: Cytotoxicity against human T47D cells after 48 hrs by SRB assay; format: functional; outline: as §2
MDA-MB-231 = test: Cytotoxicity against human MDA-MB-231 cells after 48 hrs by SRB assay; format: functional; settings: MDA-MB-231, 48 h; outline: as §1
MDA-MB-468 = test: Cytotoxicity against human MDA-MB-468 cells after 48 hrs by SRB assay; format: functional; settings: MDA-MB-468, 48 h; outline: as §1
[24] = Cytotoxicity against human LOXIMVI cells after 48 hrs by SRB assay; format: functional; settings: LOX IMVI; outline: as §1
[25] = Cytotoxicity against human HCT116 cells after 48 hrs by SRB assay; format: functional; settings: HCT-116, 48 h; outline: as §1
MDA-MB-435 = test: Cytotoxicity against human MDA-MB-435 cells after 48 hrs by SRB assay; format: functional; settings: MDA-MB-435, 48 h; outline: as §1
[26] = Cytotoxicity against human HCC2998 cells after 48 hrs by SRB assay; format: functional; settings: HCC 2998, 48 h; outline: as §1
NCI-H23 = test: Cytotoxicity against human NCI-H23 cells after 48 hrs by SRB assay; format: functional; settings: NCI-H23, 48 h; outline: as §1
[27] = Cytotoxicity against human UACC62 cells after 48 hrs by SRB assay; format: functional; settings: UACC-62, 48 h; outline: as §2
K562 = test: Cytotoxicity against human K562 cells after 48 hrs by SRB assay; format: functional; settings: K562, 48 h; outline: as §1
[28] = Cytotoxicity against human UO31 cells after 48 hrs by SRB assay; format: functional; settings: UO-31, 48 h; outline: as §2
[29] = Cytotoxicity against human RXF393 cells after 48 hrs by SRB assay; format: functional; settings: RXF 393, 48 h; outline: as §1
M14 = test: Cytotoxicity against human M14 cells after 48 hrs by SRB assay; format: functional; settings: M14, 48 h; outline: as §1
[30] = Cytotoxicity against human Hs 578T cells after 48 hrs by SRB assay; format: functional; outline: as §1
[31] = Cytotoxicity against human COLO205 cells after 48 hrs by SRB assay; format: functional; settings: COLO 205, 48 h; outline: as §1

COc1cc(-c2nn(C)nc2-c2cc3ccccc3s2)cc(OC)c1OC
GI50 (A549): 167 nM | GI50 (MCF7): 40 nM | GI50 [1]: 51600 nM | GI50 [2]: 63 nM | GI50 [3]: 311 nM | GI50 (NCI-H460): 69 nM | GI50 [4]: 352 nM | GI50 (NCI-H522): 23 nM | GI50 [5]: 630 nM | GI50 [6]: 362 nM | GI50 [7]: 422 nM | GI50 [8]: 48 nM | GI50 (KM12): 54 nM | GI50 [9]: 354 nM | GI50 (SK-MEL-2): 59 nM | GI50 (NCI-H226): > 100000 nM | GI50 [10]: 80 nM | GI50 [11]: 2360 nM | GI50 [12]: 578 nM | GI50 [13]: 707 nM | GI50 [14]: 36 nM | inhibition (Tubulin (Sus scrofa)): inactive | GI50 [15]: 254 nM | GI50 (U-251): 78 nM | GI50 [16]: 3770 nM | GI50 (786-0): 312 nM | GI50 (Malme-3M): 16900 nM | GI50 [17]: 333 nM | GI50 (HT-29): 55 nM | GI50 (SK-MEL-28): 13000 nM | GI50 [18]: 553 nM | GI50 [19]: 263 nM | GI50 (A498): 41 nM | GI50 (EKVX): 466 nM | GI50 (CCRF-CEM): 220 nM | GI50 [20]: 77 nM | GI50 [21]: 58 nM | GI50 [22]: 103 nM | GI50 [23]: 149 nM | GI50 (SK-MEL-5): 225 nM | GI50 (ACHN): 294 nM | GI50 (T47D): > 100000 nM | GI50 (MDA-MB-231): 1600 nM | GI50 (MDA-MB-468): 82 nM | GI50 [24]: 168 nM | GI50 [25]: 73 nM | GI50 (MDA-MB-435): 25 nM | GI50 [26]: 407 nM | GI50 (NCI-H23): 392 nM | GI50 [27]: 53 nM | GI50 (K562): 42 nM | GI50 [28]: 744 nM | GI50 [29]: 286 nM | GI50 (M14): 76 nM | GI50 [30]: 270 nM | GI50 [31]: 82 nM
